Activity calls are given as the source filed them. No cut-off for these calls is given here.
How the values were obtained:
[1] = (§1) Antiproliferative activity against tamoxifen resistant human MCF7:5C cells assessed as inhibition of cell growth at 10 nM after 9 days by MTS assay; assay type: functional; details: 216 h
Outline: (§2)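 Tamoxifen-resistant MCF-7:5C cells (long-term estrogen-deprived MCF-7:ws8, phenol red-free RPMI with charcoal-dextran FBS) seeded 5000/well overnight, treated at 1, 10 or 100 nM with renewal every 3 days. […] Triplicates in at least three passages.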

[2] = (§3) Antiproliferative activity against tamoxifen resistant human MCF7:5C cells assessed as inhibition of cell growth at 100 nM after 9 days by MTS assay; assay type: functional; details: 216 h; outline: as §2
[3] = Cytotoxicity against human MCF7:WS8 cells at 0.1 to 1 uM after 3 days by MTT assay; assay type: cell-based; details: mcf7:ws8, 72 h
[4] = molecular target: T1, Estrogen receptor (Homo sapiens, UniProt P03372); test: Agonist activity at estrogen receptor alpha in human MCF7:WS8 cells after 18 hrs by dual luciferase reporter assay; assay type: cell-based
T1 sequence (P03372 whole entry): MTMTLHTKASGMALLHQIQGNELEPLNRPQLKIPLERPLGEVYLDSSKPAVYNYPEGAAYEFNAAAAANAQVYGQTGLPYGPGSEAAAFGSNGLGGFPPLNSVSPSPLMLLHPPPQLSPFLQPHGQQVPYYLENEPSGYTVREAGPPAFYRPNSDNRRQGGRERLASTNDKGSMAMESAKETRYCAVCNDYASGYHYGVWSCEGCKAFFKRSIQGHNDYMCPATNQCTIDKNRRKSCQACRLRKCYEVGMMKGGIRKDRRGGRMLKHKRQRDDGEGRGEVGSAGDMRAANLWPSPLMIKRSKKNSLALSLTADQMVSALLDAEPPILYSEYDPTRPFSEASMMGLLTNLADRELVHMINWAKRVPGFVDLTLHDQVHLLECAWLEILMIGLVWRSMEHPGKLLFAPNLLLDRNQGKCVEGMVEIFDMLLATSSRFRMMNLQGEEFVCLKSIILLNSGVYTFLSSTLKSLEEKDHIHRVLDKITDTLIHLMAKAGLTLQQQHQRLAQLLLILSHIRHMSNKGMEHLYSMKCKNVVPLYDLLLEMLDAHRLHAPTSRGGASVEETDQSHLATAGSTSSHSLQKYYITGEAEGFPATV

[5] = (§4) Antiproliferative activity against tamoxifen resistant human MCF7:5C cells assessed as inhibition of cell growth at 1 nM after 9 days by MTS assay; assay type: functional; details: 216 h; outline: as §2
[6] = tested on: MCF7:5C; test: as §1; assay type: functional; outline: as §2
[7] = tested on: MCF7:5C; test: as §3; assay type: functional; outline: as §2
[8] = tested on: MCF7:5C; test: as §4; assay type: functional; outline: as §2
[9] = molecular target: T2, Estrogen receptor (Homo sapiens) (UniProt P03372); test: Partial agonist activity at estrogen receptor alpha in human MCF7:WS8 cells at 100 nM after 6 hrs in presence of 100 nM GPR30 inhibitor G15 by luciferase reporter gene assay; assay type: cell-based
T2 sequence (whole entry): T1 sequence (P03372 whole entry)

[10] = molecular target: T2, Estrogen receptor (Homo sapiens); test: Partial agonist activity at biotinylated ERalpha LBD (unknown origin) assessed as increase in SRC3 coactivator recruitment after 1 hr by TR-FRET assay
Outline: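 Biotinylated ERα LBD (1 nM) premixed with streptavidin-terbium (0.25 nM). Fluorescein-labelled SRC3 was titrated with ligand at 20 μM. Incubation ran 1 h at room temperature in the dark. Read-out was TR-FRET: excitation 340 nm, emission 495 and 520 nm, 100-μs delay. Background from parallel wells without LBD was subtracted, and signal was plotted against log SRC3.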

[11] = molecular target: T2, Estrogen receptor (Homo sapiens); test: Partial agonist activity at biotinylated ERalpha LBD (unknown origin) assessed as inhibition of E2-induced SRC3 coactivator recruitment after 1 hr by TR-FRET assay
[12] = molecular target: T2, Estrogen receptor (Homo sapiens); test: Antagonist activity at ERalpha in human MCF7:WS8 cells assessed as E2-induced ERE activation after 18 hrs by luciferase reporter gene assay; assay type: cell-based
Outline: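 ERE-luciferase reporter in MCF-7:ws8 cells held in stripped medium 3 days, co-transfected with 3×ERE (Xenopus vitellogenin A2)-firefly luciferase and pRL-TK Renilla plasmids for 6 h. […] Average of three passages.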

[13] = molecular target: T1, Estrogen receptor; test: Partial agonist activity at ERalpha in human MCF7:WS8 cells after 18 hrs by luciferase reporter gene assay; assay type: cell-based
Outline: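 MCF-7:ws8 cells kept in stripped medium 3 days, then transiently co-transfected (6 h) with 3×ERE-firefly luciferase and pRL-TK Renilla plasmids. […] EC50 and Emax derived; mean ± s.e.m. from at least three passages.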

[14] = tested on: Mus musculus; test: Toxicity in BALB/c athymic mouse xenografted with tamoxifen-resistant human T47D:A18 cells overexpressing PKC-alpha assessed as uterine weight at 100 mg/kg administered via oral gavage daily; assay type: organism-based; details: in vivo
Outline: (§5)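 T47D:A18/PKCα xenografts established 12 weeks before dosing. Compound given orally at 100 mg/kg daily for 2 weeks in 0.1% Tween 80/10% PEG400/0.5% CMC, plus drinking water replaced by hydrogel suspension at 0.25 mg/mL. Tumor area (length/2 × width/2 × π) by calipers weekly; uteri excised and weighed at sacrifice (control n = 4, treated n = 6).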

[15] = tested on: T47D:A18; test: Antitumor activity against tamoxifen resistant human T47D:A18 cells overexpressing PKC-alpha xenografted into BALB/c athymic mouse assessed as reduction in tumor size at 100 mg/kg administered via oral gavage daily measured upto 2 weeks; assay type: functional, organism-based; outline: as §5

SMILES | inhibition at 0.01 µM [1] [%] | inhibition at 0.1 µM [2] [%] | Activity [3] | EC50 ([4]; read-out: EC50) [nM] | inhibition at 0.001 µM [5] [%] | inhibition [6] | inhibition [8] | further results
O=C(c1ccc(O)cc1)c1sc2cc(O)ccc2c1-c1ccc(F)cc1 | 99.8 | 100 | Non-toxic | 0.2 | 95.4 | – | – | –
Oc1ccc2cc(-c3ccc(F)cc3)sc2c1 | – | – | – | – | – | – | – | EC50 [4]: Not Active
O=C(c1ccc(C(F)(F)F)cc1)c1c(-c2ccc(Cl)cc2)sc2cc(O)ccc12 | – | – | Non-toxic | 121 | – | inactive | inactive | inhibition [7]: inactive
Oc1ccc2c(-c3ccc(F)cc3)c(Oc3ccc(F)cc3)sc2c1 | – | 86.6 | Non-toxic | 36.8 | – | inactive | inactive | –
Cc1ccc(C(=O)c2c(-c3ccc(O)cc3)sc3cc(O)ccc23)cc1 | 60.2 | 109 | Non-toxic | 2.6 | 11.5 | – | – | –
Oc1ccc(Oc2sc3cc(O)ccc3c2-c2ccc(F)cc2)cc1 [TTC-352] | 104 | 123 | Non-toxic | 0.8 | 50.6 | – | – | Activity [9]: Active; Activity [10]: Active; Activity [11]: Active; inhibition [12]: Dose-dependent effect; EC50 [13]: 0.8 nM
Oc1ccc2c(-c3ccc(F)cc3)c(Oc3ccc(F)c(F)c3)sc2c1 | – | 84.6 | Non-toxic | 33.4 | – | inactive | inactive | –
O=C(c1ccc(C(F)(F)F)cc1)c1sc2cc(O)ccc2c1-c1ccc(F)cc1 | 15.4 | 88.6 | Non-toxic | 5.2 | – | – | inactive | Activity [14]: Non-toxic; Activity [15]: Active
Oc1ccc(Oc2c(-c3ccc(F)cc3)sc3cc(O)ccc23)cc1 | – | – | Non-toxic | 6.2 | – | inactive | inactive | inhibition [7]: inactive
O=C(c1ccc(OCCN2CCCCC2)cc1)c1c(-c2ccc(O)cc2)sc2cc(O)ccc12 [RALOXIFENE] | – | – | Non-toxic | – | – | inactive | inactive | inhibition [7]: inactive
Oc1ccc2c(-c3ccc(F)cc3)c(Oc3ccc(Cl)cc3)sc2c1 | – | 30.7 | Non-toxic | 76.1 | – | inactive | inactive | inhibition [12]: Dose-dependent effect; EC50 [13]: 76.1 nM
CN(C)c1ccc(C(=O)c2sc3cc(O)ccc3c2-c2ccc(F)cc2)cc1 | 15.1 | 111 | Non-toxic | 30.6 | 4.1 | – | – | –
C#Cc1ccc(C(=O)c2sc3cc(O)ccc3c2-c2ccc(F)cc2)cc1 | 79.9 | 85.6 | Non-toxic | 5.3 | 31.4 | – | – | Activity [10]: Active; Activity [11]: Active; inhibition [12]: Dose-dependent effect; EC50 [13]: 5.3 nM; Activity [15]: Active
O=C(c1ccc(F)cc1)c1sc2cc(O)ccc2c1-c1ccc(F)cc1 | 32.4 | 131 | Non-toxic | 18.5 | – | – | inactive | –
O=C(c1sc2cc(O)ccc2c1-c1ccc(F)cc1)C1CCCCC1 | 134 | 147 | Non-toxic | 1 | 21.4 | – | – | –
Oc1ccc2c(-c3ccc(F)cc3)csc2c1 | – | – | – | – | – | – | – | EC50 [4]: Not Active
Cc1ccc(C(=O)c2sc3cc(O)ccc3c2-c2ccc(F)cc2)cc1 | 7.4 | 110 | Non-toxic | 717 | 13.3 | – | – | –
N#Cc1ccc(C(=O)c2sc3cc(O)ccc3c2-c2ccc(F)cc2)cc1 | – | 64.2 | Non-toxic | 58.7 | 2 | – | – | –
CS(=O)(=O)c1ccc(C(=O)c2sc3cc(O)ccc3c2-c2ccc(F)cc2)cc1 | – | 18.9 | Non-toxic | 436 | – | inactive | inactive | –
O=C(c1ccc(C(F)(F)F)cc1)c1c(-c2ccc(F)cc2)sc2cc(O)ccc12 | 69.7 | 108 | Non-toxic | 61.5 | 55.6 | – | – | –
O=C(c1sc2cc(O)ccc2c1-c1ccc(F)cc1)C1CC1 | 79.6 | 146 | Non-toxic | 13.9 | – | – | inactive | –

Source: ChEMBL document CHEMBL3763071, “Selective Human Estrogen Receptor Partial Agonists (ShERPAs) for Tamoxifen-Resistant Breast Cancer” (J Med Chem, 2016)
